Measured values as given in ChEMBL document CHEMBL1148007, “Synthesis of new S-derivatives of clubbed triazolyl thiazole as anti-Mycobacterium tuberculosis agents” (Bioorg Med Chem, 2007).
Converted amounts (≈) assume the structure as drawn.

How the values were obtained:
[1] = system: Pseudomonas aeruginosa; assay: Antibacterial activity against Pseudomonas aeruginosa at 50 to 100 uM after 24 hrs by well diffusion method; type: functional
Method in brief: (§1)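 Nutrient agar plates with 10 mm wells cut by cork borer; 24-h subcultured bacteria swabbed on. Compounds dissolved in chloroform, 50 to 100 μM added to wells, gentamycin as standard. Incubated 24 h at 24–28 °C; inhibition zone diameter measured and converted to percent inhibition.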

[2] = system: Escherichia coli; assay: Antibacterial activity against Escherichia coli at 50 to 100 uM after 24 hrs by well diffusion method; type: functional; method in brief: as §1
[3] = Cytotoxicity against Vero-C1008 cells at 6.25 to 50 ug/mL by neutral red uptake assay; type: cell-based; settings: chlorocebus sabaeus
Method in brief: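 Vero-C-1008 cells exposed to 6.25 to 50 μg/mL compound; viability read by neutral red uptake.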

[4] = system: Salmonella typhi; assay: Antibacterial activity against Salmonella typhi at 50 to 100 uM after 24 hrs by well diffusion method; type: functional, Salmonella enterica subsp. enterica serovar Typhi; set-up: unit not given here; method in brief: as §1
[5] = system: Mycobacterium tuberculosis; assay: Antitubercular activity against Mycobacterium tuberculosis H37Rv by MABA assay; type: functional
Method in brief: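 Actives re-tested at lower concentrations against H37Rv (ATCC 27294) in BACTEC 12B medium by Microplate Alamar Blue Assay. MIC taken as lowest concentration giving […] fluorescence reduction versus controls; rifampin reference.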

[6] = system: Staphylococcus aureus; assay: Antibacterial activity against Staphylococcus aureus at 50 to 100 uM after 24 hrs by well diffusion method; type: functional; method in brief: as §1

Row | Molecule | inhibition zone [1] [mm] | inhibition zone [2] [mm] | Activity [3] | Inhibition [4] | MIC [5] [µg/mL] | inhibition zone [6] [mm] | inhibition [1] [%] | inhibition [2] [%] | inhibition ([4]; Salmonella enterica subsp. enterica serovar Typhi) [%] | inhibition [6] [%]
1 | O=C(CCl)NNC(=O)CSc1nnc(Cc2csc(NC(=O)c3ccccc3)n2)n1NC(=O)c1ccc(Cl)cc1 | 23 | 19 | Non-toxic | 22 | < 6.25 | 26 |  |  |  | 
2 | CC(=O)Nc1nc(Cc2nnc(SCC(=O)NNC(=O)CCl)n2NC(=O)c2cccc([N+](=O)[O-])c2)cs1 | 18 | 18 | Non-toxic | 14 | < 6.25 | 12 |  |  |  | 
3 | COC(=O)CSc1nnc(Cc2csc(NC(C)=O)n2)n1NC(=O)c1ccc(Cl)cc1 | 16 | 10 | Non-toxic | 10 | < 6.25 | 20 |  |  |  | 
4 | CC(=O)Nc1nc(Cc2nnc(SCC#N)n2NC(=O)c2cccc([N+](=O)[O-])c2)cs1 | 26 | 20 | Non-toxic | 21 | < 6.25 | 22 |  |  |  | 
5 | O=C(O)CCNc1nc(Cc2nnc(SCC(=O)NNC(=O)CCl)n2NC(=O)c2ccc(Cl)cc2)cs1 |  |  | Non-toxic |  | < 6.25 |  |  |  |  | 
6 | COC(=O)CSc1nnc(Cc2csc(NCCC(=O)O)n2)n1NC(=O)c1cccc([N+](=O)[O-])c1 | 22 |  | Non-toxic | 20 | < 6.25 | 22 |  |  |  | 
7 | O=C(CSc1nnc(Cc2csc(NC(=O)CCl)n2)n1NC(=O)c1cccc([N+](=O)[O-])c1)NNC(=O)c1ccccc1 | 18 | 10 | Non-toxic | 18 | < 6.25 | 21 |  |  |  | 
8 | COC(=O)CSc1nnc(Cc2csc(NC(=O)CCl)n2)n1NC(=O)c1cccc([N+](=O)[O-])c1 | 24 | 20 | Non-toxic | 20 | < 6.25 | 26 |  |  |  | 
9 | CC(=O)NNC(=O)CSc1nnc(Cc2csc(NC(=O)c3ccccc3)n2)n1NC(=O)c1ccc(Cl)cc1 | 24 | 21 | Non-toxic | 19 | < 6.25 | 26 |  |  |  | 
10 | O=C(CCl)NNC(=O)CSc1nnc(Cc2csc(NC(=O)CCl)n2)n1NC(=O)c1ccc(Cl)cc1 |  | 18 | Non-toxic |  | < 6.25 | 24 |  |  |  | 
11 | O=C(Nc1nc(Cc2nnc(SCSc3nnc(Cc4csc(NC(=O)c5ccccc5)n4)n3NC(=O)c3cccc([N+](=O)[O-])c3)n2NC(=O)c2cccc([N+](=O)[O-])c2)cs1)c1ccccc1 | 24 | 24 | Non-toxic | 19 | < 6.25 | 26 |  |  |  | 
12 | Nn1c(S)nnc1CSc1nnc(Cc2csc(NC(=O)c3ccccc3)n2)n1NC(=O)c1cccc([N+](=O)[O-])c1 | 27 | 20 | Non-toxic | 19 | < 6.25 | 24 |  |  |  | 
13 | CC(=O)Nc1nc(Cc2nnc(SCc3nnc(S)n3N)n2NC(=O)c2cccc([N+](=O)[O-])c2)cs1 | 13 | 21 | Non-toxic | 18 | < 6.25 | 18 |  |  |  | 
14 | CC(=O)Nc1nc(Cc2nnc(SCC(=O)NNC(=O)CCl)n2NC(=O)c2ccc(Cl)cc2)cs1 | 20 | 18 | Non-toxic | 20 | < 6.25 | 25 |  |  |  | 
15 | Nn1c(S)nnc1Cc1csc(NCCC(=O)O)n1 | 22 | 20 | Non-toxic | 16 | < 6.25 | 25 |  |  |  | 
16 | O=C(O)CCNc1nc(Cc2nnc(SCC(=O)NNC(=O)c3ccccc3)n2NC(=O)c2cccc([N+](=O)[O-])c2)cs1 | 10 | 10 | Non-toxic | 14 | < 6.25 | 12 |  |  |  | 
17 | O=C(CSc1nnc(Cc2csc(NC(=O)CCl)n2)n1NC(=O)c1ccc(Cl)cc1)NNC(=O)c1ccccc1 | 26 | 21 | Non-toxic | 20 | < 6.25 | 21 |  |  |  | 
18 | O=C(Nc1nc(Cc2nnc(SCSc3nnc(Cc4csc(NC(=O)c5ccccc5)n4)n3NC(=O)c3ccc(Cl)cc3)n2NC(=O)c2ccc(Cl)cc2)cs1)c1ccccc1 | 27 | 20 | Non-toxic | 12 | < 6.25 | 29 |  |  |  | 
19 | Nn1c(S)nnc1CSc1nnc(Cc2csc(NC(=O)c3ccccc3)n2)n1NC(=O)c1ccc(Cl)cc1 | 19 | 20 | Non-toxic | 19 | < 6.25 | 26 |  |  |  | 
20 | NNC(=O)CSc1nnc(Cc2csc(NCCC(=O)O)n2)n1NC(=O)c1ccc(Cl)cc1 | 26 | 18 | Non-toxic | 22 | < 6.25 | 23 |  |  |  | 
21 | Nn1c(S)nnc1CSc1nnc(Cc2csc(NCCC(=O)O)n2)n1NC(=O)c1cccc([N+](=O)[O-])c1 | 28 | 17 | Non-toxic | 18 | < 6.25 | 26 |  |  |  | 
22 | GENTAMICIN |  |  |  |  |  |  | 35 | 31 | 30 | 34
23 | O=C(CSc1nnc(Cc2csc(NC(=O)c3ccccc3)n2)n1NC(=O)c1cccc([N+](=O)[O-])c1)NNC(=O)c1ccccc1 | 12 | 14 | Non-toxic | 12 | < 6.25 | 18 |  |  |  | 
24 | O=C(CCl)NNC(=O)CSc1nnc(Cc2csc(NC(=O)CCl)n2)n1NC(=O)c1cccc([N+](=O)[O-])c1 | 16 | 12 | Non-toxic | 18 | < 6.25 | 14 |  |  |  | 
25 | CC(=O)Nc1nc(Cc2nnc(SCC(=O)NNC(=O)c3ccccc3)n2NC(=O)c2cccc([N+](=O)[O-])c2)cs1 | 30 | 30 | Non-toxic | 27 | < 6.25 | 32 |  |  |  | 
26 | Nn1c(S)nnc1CSc1nnc(Cc2csc(NC(=O)CCl)n2)n1NC(=O)c1cccc([N+](=O)[O-])c1 | 26 | 18 | Non-toxic | 21 | < 6.25 | 20 |  |  |  | 
27 | CO[C@H]1/C=C/O[C@@]2(C)Oc3c(C)c(O)c4c(O)c(c(/C=N/N5CCN(C)CC5)c(O)c4c3C2=O)NC(=O)/C(C)=C\C=C\[C@H](C)[C@H](O)[C@@H](C)[C@@H](O)[C@@H](C)[C@H](OC(C)=O)[C@@H]1C [RIFAMPIN] |  |  |  |  | 0.015 (≈ 0.0182 µM) |  |  |  |  | 
28 | Nn1c(S)nnc1Cc1csc(NC(=O)CCl)n1 | 17 | 14 | Non-toxic | 12 |  | 18 |  |  |  | 
